Experimental data: ChEMBL document CHEMBL4004807 (J Med Chem, 2017)
The source made the active and inactive calls. The calls are words filed in the database; no cut-off is given here.

Tests used:
[1] = biological target: T1, Prostaglandin E2 receptor EP3 subtype (Homo sapiens, UniProt P43115); test: Agonist activity at recombinant human EP3v6 receptor expressed in melanophores assessed as induction of pigment redistribution up to 10 uM after 90 mins; conditions: 1.5 h
T1 sequence (P43115 whole entry): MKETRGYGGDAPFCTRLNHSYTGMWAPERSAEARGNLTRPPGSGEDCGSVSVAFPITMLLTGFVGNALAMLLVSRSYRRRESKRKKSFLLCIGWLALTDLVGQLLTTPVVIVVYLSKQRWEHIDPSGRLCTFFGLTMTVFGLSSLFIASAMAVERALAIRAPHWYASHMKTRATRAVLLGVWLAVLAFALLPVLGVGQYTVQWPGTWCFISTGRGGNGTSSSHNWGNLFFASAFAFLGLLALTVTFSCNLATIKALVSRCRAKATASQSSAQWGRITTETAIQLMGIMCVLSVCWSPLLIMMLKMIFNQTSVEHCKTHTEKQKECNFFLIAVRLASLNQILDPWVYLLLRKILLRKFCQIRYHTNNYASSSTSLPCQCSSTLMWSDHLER
Outline: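 Melanophores electroporated with 20 μg human EP3v6 plasmid per 400 μL cells, grown 48 h at 27 °C. Assay buffer 0.7× PBS pH 7.3 with 20 nM melatonin to aggregate pigment, 90 min at room temperature, 650 nm baseline; compounds added (10-point, 5-fold dilutions, top 10 μM final), 90 min room temperature, absorbance reread.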

[2] = Selectivity ratio of EC50 for recombinant rat IP receptor expressed in CHO-K1 cells to EC50 for recombinant human IP receptor expressed in CHO-K1 cells; type: cell-based
Prostacyclin receptor = Prostacyclin receptor (Homo sapiens, UniProt P43119); test: Ratio of IC50 for IP receptor in human primary platelets to EC50 for recombinant human IP receptor expressed in CHO-K1 cells; type: cell-based
Sequence of Prostacyclin receptor (P43119 whole entry): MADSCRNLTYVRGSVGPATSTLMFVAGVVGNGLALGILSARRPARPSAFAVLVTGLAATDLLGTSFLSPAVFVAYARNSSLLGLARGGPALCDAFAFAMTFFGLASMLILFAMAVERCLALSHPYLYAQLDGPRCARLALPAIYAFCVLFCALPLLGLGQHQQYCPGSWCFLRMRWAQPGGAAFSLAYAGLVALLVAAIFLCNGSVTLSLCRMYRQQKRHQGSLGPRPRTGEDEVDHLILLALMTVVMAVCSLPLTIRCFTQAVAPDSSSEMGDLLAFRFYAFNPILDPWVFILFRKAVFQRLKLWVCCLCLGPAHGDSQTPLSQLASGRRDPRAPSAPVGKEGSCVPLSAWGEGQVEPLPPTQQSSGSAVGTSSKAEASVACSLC

Rattus norvegicus [3] = test: Inhibition of right ventricle hypertrophic response in Sprague-Dawley rat monocrotaline model of pulmonary arterial hypertension assessed as reduction of MCT-induced increase in ratio of right ventricular weight to left ventricle plus septum weight administered via oral gavage twice daily for 21 consecutive days starting 24 hrs after monocrotaline challenge; type: functional
Outline: (§1)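 Male rats given 60 mg/kg monocrotaline sc on day 1 (sham: saline) under 30 mg/kg ip pentobarbital; from next day for 20 days dosed by oral gavage twice daily at 10 or 30 mg/kg in 20% HPBCD in saline (vehicle control). Day 21: RV/(LV+S) weights; mPAP via catheter under 60 mg/kg pentobarbital (30 mg/kg group, n = 5); H&E lung sections, 5 animals/group.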

Rattus norvegicus [4] = test: Unbound Cmax in Sprague-Dawley rat at 10 mg/kg, po administered via gavage as single dose; type: ADME, organism-based; conditions: in vivo
[5] = Drug uptake in bile-duct cannulated rat bile; type: ADME; conditions: in vivo
[6] = Drug metabolism in bile-duct cannulated rat bile assessed as 2-(2-(((1r,4r)-4-(((4-chlorophenyl)(phenyl)carbamoyloxy)methyl)cyclohexyl)methoxy)acetoxy)ethanesulfonic acid formation; type: ADME
Plasma [7] = test: Drug metabolism in bile-duct cannulated rat plasma assessed as 2-(((1r,4r)-4-(((4-chlorophenyl)(4-hydroxyphenyl)carbamoyloxy)methyl)cyclohexyl)methoxy)acetic acid formation; type: ADME, cell-free
[8] = biological target: Prostaglandin E2 receptor EP2 subtype (Homo sapiens) (UniProt P43116); test: Agonist activity at recombinant human EP2 receptor expressed in CHO-K1 cells assessed as increase in intracellular cAMP level up to 10 uM after 1 hr incubation by HTRF method; type: functional, cell-based
Sequence of Prostaglandin E2 receptor EP2 subtype (Homo sapiens) (P43116 whole entry): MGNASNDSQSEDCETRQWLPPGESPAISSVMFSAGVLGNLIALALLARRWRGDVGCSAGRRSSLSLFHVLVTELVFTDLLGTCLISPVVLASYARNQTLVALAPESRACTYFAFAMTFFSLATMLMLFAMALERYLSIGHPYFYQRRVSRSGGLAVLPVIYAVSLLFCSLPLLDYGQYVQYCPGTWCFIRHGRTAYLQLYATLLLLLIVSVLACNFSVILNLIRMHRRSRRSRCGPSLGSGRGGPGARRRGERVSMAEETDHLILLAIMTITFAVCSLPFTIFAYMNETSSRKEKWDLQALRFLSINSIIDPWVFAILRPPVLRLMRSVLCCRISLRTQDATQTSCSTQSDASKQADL

[9] = Total clearance in cynomolgus monkey at 0.1 mg/kg, iv; type: ADME, organism-based, Macaca fascicularis; conditions: in vivo
Rattus norvegicus [10] = test: Cardioprotective effect in Sprague-Dawley rat monocrotaline model of pulmonary arterial hypertension assessed as reduction of MCT-induced increase of pulmonary arterial pressue at 30 mg/kg administered via oral gavage twice daily for 21 consecutive days starting 24 hrs after monocrotaline challenge; type: functional, organism-based; outline: as §1
[11] = Volume of distribution at steady state in Beagle dog at 0.2 mg/kg, iv; type: ADME, organism-based, Canis lupus familiaris; conditions: in vivo
[12] = Volume of distribution at steady state in cynomolgus monkey at 0.1 mg/kg, iv; type: ADME, organism-based, Macaca fascicularis; conditions: in vivo
Rattus norvegicus [13] = test: AUC (0 to infinity) in Sprague-Dawley rat at 10 mg/kg, po; type: ADME, organism-based; parameters: dose 10 mg/kg, route oral, time infinity; conditions: in vivo
Outline: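 Sprague-Dawley rats, single oral dose of 10.0 mg/kg; AUC0-inf from plasma concentrations.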

[14] = biological target: Prostaglandin E2 receptor EP4 subtype (Homo sapiens) (UniProt P35408); test: Agonist activity at recombinant human EP4 receptor expressed in CHO-K1 cells assessed as increase in intracellular cAMP level up to 10 uM after 1 hr incubation by HTRF method; type: functional, cell-based
Sequence of Prostaglandin E2 receptor EP4 subtype (Homo sapiens) (P35408 whole entry): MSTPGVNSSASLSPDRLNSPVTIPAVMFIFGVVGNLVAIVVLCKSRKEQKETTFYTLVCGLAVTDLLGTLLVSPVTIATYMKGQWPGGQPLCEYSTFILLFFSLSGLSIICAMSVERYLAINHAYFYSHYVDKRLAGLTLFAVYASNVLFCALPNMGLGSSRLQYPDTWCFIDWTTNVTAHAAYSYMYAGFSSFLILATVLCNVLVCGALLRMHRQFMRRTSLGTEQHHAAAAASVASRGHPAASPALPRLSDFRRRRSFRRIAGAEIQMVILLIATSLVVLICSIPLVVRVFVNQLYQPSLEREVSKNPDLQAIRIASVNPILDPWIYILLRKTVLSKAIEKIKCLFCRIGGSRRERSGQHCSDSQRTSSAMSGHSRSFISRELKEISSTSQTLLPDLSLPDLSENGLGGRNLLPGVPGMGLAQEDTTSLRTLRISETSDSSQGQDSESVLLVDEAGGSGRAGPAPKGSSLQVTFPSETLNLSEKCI

[15] = Drug uptake in bile-duct cannulated rat urine; type: ADME; conditions: in vivo
[16] = Total clearance in Beagle dog at 0.2 mg/kg, iv; type: ADME, organism-based, Canis lupus familiaris; conditions: in vivo
Plasma [17] = test: Drug metabolism in bile-duct cannulated rat plasma assessed as 2-(2-(((1r,4r)-4-(((4-chlorophenyl)(4-hydroxyphenyl)carbamoyloxy)methyl)cyclohexyl)methoxy)acetoxy)ethanesulfonic acid formation; type: ADME, cell-free
Plasma [18] = test: Drug uptake in bile-duct cannulated rat plasma; type: ADME, cell-free
Rattus norvegicus [19] = test: Inhibition of hypertrophic response in Sprague-Dawley rat monocrotaline model of pulmonary arterial hypertension assessed as reduction of MCT-induced increase in pulmonary vessel wall thickness at 30 mg/kg administered via oral gavage twice daily for 21 consecutive days starting 24 hrs after monocrotaline challenge by morphometric analysis; type: functional, organism-based; outline: as §1
[20] = Total clearance in Sprague-Dawley rat plasma at 2 mg/kg, iv or 10 mg/kg, po; type: ADME, organism-based
[21] = Volume of distribution at steady state in Sprague-Dawley rat at 2 mg/kg, iv or 10 mg/kg, po; type: ADME, organism-based; conditions: in vivo
Plasma [22] = test: Drug level in bile-duct cannulated rat plasma treated with 2-(((1r,4r)-4-(((4-chlorophenyl)(phenyl)carbamoyloxy)methyl)cyclohexyl)methoxy)acetic acid; type: ADME, cell-free

| SMILES | Ratio IC50/EC50 (Prostacyclin receptor) | AUC (Rattus norvegicus [13]) [µg·h/mL] | clearance [20] [L/h/kg] | Ratio EC50 [2] | further results |
| --- | --- | --- | --- | --- | --- |
| CC#CCC(C)[C@H](O)/C=C/[C@@H]1[C@H]2C/C(=C/CCCC(=O)O)C[C@H]2C[C@H]1O (stereo partly drawn) [ILOPROST] | – | – | – | – | Activity [1]: Active |
| O=C(O)COC[C@H]1CC[C@H](COC(=O)N(c2ccccc2)c2ccccc2)CC1 | 2 to 10 | – | – | 10 to 30 | – |
| Cc1ccc(N(C(=O)OC[C@H]2CC[C@H](COCC(=O)O)CC2)c2ccccc2)cc1 | 2 to 10 | – | – | 10 to 30 | – |
| O=C(O)COC[C@H]1CC[C@H](COC(=O)N(c2ccccc2)c2ccc(Cl)cc2)CC1 | – | 14.6 | 0.427 | – | inhibition (Rattus norvegicus [3]): Dose-dependent effect; fCmax (Rattus norvegicus [4]): 100 nM; Drug uptake [5]: Active; Drug metabolism [6]: Metabolite_Detected; Drug metabolism (Plasma [7]): Metabolite_Detected; Activity [8]: inactive; clearance [9]: 0.881 L/h/kg; Activity (Rattus norvegicus [10]): Active; Vd [11]: 0.308 L/kg; Vd [12]: 10.1 L/kg; Activity [14]: inactive; Drug uptake [15]: Active; clearance [16]: 0.202 L/h/kg; Drug metabolism (Plasma [17]): Metabolite_Detected; Drug uptake (Plasma [18]): Active; inhibition (Rattus norvegicus [19]): Active; Activity [1]: Active |
| O=C(COC[C@H]1CC[C@H](COC(=O)N(c2ccc(O)cc2)c2ccc(Cl)cc2)CC1)NCCS(=O)(=O)O | – | – | – | – | Drug metabolism (Plasma [22]): Metabolite_Detected |
| COc1ccc(N(C(=O)OC[C@H]2CC[C@@H](COCC(=O)O)CC2)c2ccccc2)cc1 | 2 to 10 | – | – | 10 to 30 | – |
| COc1ccc(N(C(=O)OC[C@H]2CC[C@H](COCC(=O)O)CC2)c2cccc(F)c2)cc1 | 2 to 10 | – | – | 10 to 30 | – |
| O=C(O)COC[C@H]1CC[C@H](COC(=O)N(c2ccccc2)c2ccc(F)cc2)CC1 | 2 to 10 | 7.9 | 1.8 | 10 to 30 | Vd [21]: 6.2 L/kg |

Second part, led by results:

| Ratio IC50/EC50 (Prostacyclin receptor) | AUC (Rattus norvegicus [13]) [µg·h/mL] | clearance [20] [L/h/kg] | SMILES | Ratio EC50 [2] | further results |
| --- | --- | --- | --- | --- | --- |
| 2 to 10 | – | – | O=C(O)COC[C@H]1CC[C@H](COC(=O)N(c2cccc(F)c2)c2ccc(Cl)c(F)c2)CC1 | 10 to 30 | – |
| 2 to 10 | 4.5 | 0.6 | O=C(O)COC[C@H]1CC[C@H](COC(=O)N(c2ccccc2)c2ccc(F)c(F)c2)CC1 | 10 to 30 | Vd [21]: 1.1 L/kg |
| 2 to 10 | – | – | O=C(O)COC[C@H]1CC[C@H](COC(=O)N(c2ccccc2)c2ccc(F)c(Cl)c2)CC1 | 10 to 30 | – |
| 2 to 10 | 2.6 | 0.8 | O=C(O)COC[C@H]1CC[C@H](COC(=O)N(c2ccccc2)c2ccc(Cl)c(F)c2)CC1 | 10 to 30 | Vd [21]: 3.5 L/kg |
